Test results reported in ChEMBL document CHEMBL4706727, “Discovery of 2,4-1H-Imidazole Carboxamides as Potent and Selective TAK1 Inhibitors” (ACS Med Chem Lett, 2021).
Values after ≈ are worked out from the molar mass of the structure shown.

Assays:
TAK1/TAB1 = TAK1/TAB1 (Homo sapiens, UniProt O43318); assay: Inhibition of recombinant human full-length His-tagged TAK1-TAB1 fusion protein (437 to 504 residues) expressed in baculovirus expression system using fluorescein-MAP2K1 as substrate preincubated for 30 mins followed by substrate addition and measured after 60 mins in presence of ATP by lanthascreen TR-FRET assay
[1] = target: T1, Mitogen-activated protein kinase kinase kinase 7 (Homo sapiens, UniProt O43318); assay: Binding affinity to wild-type human partial length TAK1 (M1 to Q303 residues) expressed in mammalian expression system by Kinomescan method
T1 sequence (O43318 whole entry): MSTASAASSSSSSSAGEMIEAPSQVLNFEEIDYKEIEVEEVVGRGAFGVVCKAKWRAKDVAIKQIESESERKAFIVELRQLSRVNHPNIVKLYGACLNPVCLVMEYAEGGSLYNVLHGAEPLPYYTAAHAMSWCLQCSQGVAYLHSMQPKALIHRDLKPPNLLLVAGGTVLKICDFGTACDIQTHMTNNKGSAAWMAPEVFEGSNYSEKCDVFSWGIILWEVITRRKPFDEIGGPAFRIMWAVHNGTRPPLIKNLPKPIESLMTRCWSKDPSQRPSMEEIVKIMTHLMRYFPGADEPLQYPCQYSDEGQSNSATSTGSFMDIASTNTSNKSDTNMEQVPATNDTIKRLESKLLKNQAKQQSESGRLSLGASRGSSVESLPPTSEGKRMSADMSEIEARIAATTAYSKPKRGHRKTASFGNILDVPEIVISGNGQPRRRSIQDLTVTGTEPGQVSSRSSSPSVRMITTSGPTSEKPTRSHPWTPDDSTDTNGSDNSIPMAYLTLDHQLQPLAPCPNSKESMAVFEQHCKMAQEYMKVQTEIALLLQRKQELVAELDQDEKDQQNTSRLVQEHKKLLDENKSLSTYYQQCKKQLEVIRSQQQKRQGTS
In short: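 Dissociation constant for TAK1 binding measured on the KdELECT platform.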

[2] = Half life in rat liver S9 fraction at 1 uM measured up to 60 mins in presence of NADPH by LC-MS analysis; type: ADME, subcellular
[3] = target: Serine/threonine-protein kinase 32A (Homo sapiens) (UniProt Q8WU08); assay: Inhibition of wild-type human full-length YANK1 (M1 to L396 residues) expressed in mammalian expression system at 10 uM by Kinomescan method relative to control
In short: (§1)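 Single-concentration screen at 10 μM across a 468-kinase KINOMEscan panel (453 human, 403 wild-type kinases). Binding to each kinase was read out as percent inhibition relative to control, with >65% taken as the inhibition cutoff.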

[4] = Efflux ratio of apparent permeability across basolateral to apical side over apical to basolateral side in human Caco-2 cells at 2 uM after 2 hrs by LC/MS-MS analysis; type: ADME, cell-based
[5] = Apparent permeability across apical to basolateral side in human Caco-2 cells at 2 uM after 2 hrs by LC/MS-MS analysis; type: ADME, cell-based
[6] = Aqueous solubility of compound in pH 7.4 PBS buffer measured after 24 hrs by HPLC-UV analysis; type: physicochemical
[7] = Half life in human liver S9 fraction at 1 uM measured up to 60 mins in presence of NADPH by LC-MS analysis; type: ADME, subcellular
[8] = tested on: Tyrosine-protein kinase ABL1 (Homo sapiens), P00519 [H396P]; assay: Inhibition of human ABL1 H396P mutant (S229 to K512 residues) expressed in mammalian expression system at 10 uM by kinomescan method relative to control; in short: as §1
[9] = target: Activated CDC42 kinase 1 (Homo sapiens) (UniProt Q07912); assay: Inhibition of wild-type human partial length TNK2 (S159 to D474 residues) expressed in bacterial expression system at 10 uM by Kinomescan method relative to control; in short: as §1
[10] = Apparent permeability across basolateral to apical side in human Caco-2 cells at 2 uM after 2 hrs by LC/MS-MS analysis; type: ADME, cell-based
[11] = Half life in CD-1 mouse liver S9 fraction at 1 uM measured up to 60 mins in presence of NADPH by LC-MS analysis; type: ADME, subcellular
[12] = target: Eukaryotic translation initiation factor 2-alpha kinase 1 (Homo sapiens) (UniProt Q9BQI3); assay: Inhibition of wild-type human partial length EIF2AK1 (Q147 to E603 residues) expressed in mammalian expression system at 10 uM by Kinomescan method relative to control; in short: as §1
[13] = target: T2, Phosphatidylinositol 4,5-bisphosphate 3-kinase catalytic subunit delta isoform (Homo sapiens) (UniProt O00329); assay: Inhibition of wild-type human partial length PIK3CD (R108 to Q1044 residues) expressed in mammalian expression system at 10 uM by Kinomescan method relative to control; details: dose 1.0 µM, in the assay text read “at 1 uM” for “at 10 uM”
T2 sequence (whole entry): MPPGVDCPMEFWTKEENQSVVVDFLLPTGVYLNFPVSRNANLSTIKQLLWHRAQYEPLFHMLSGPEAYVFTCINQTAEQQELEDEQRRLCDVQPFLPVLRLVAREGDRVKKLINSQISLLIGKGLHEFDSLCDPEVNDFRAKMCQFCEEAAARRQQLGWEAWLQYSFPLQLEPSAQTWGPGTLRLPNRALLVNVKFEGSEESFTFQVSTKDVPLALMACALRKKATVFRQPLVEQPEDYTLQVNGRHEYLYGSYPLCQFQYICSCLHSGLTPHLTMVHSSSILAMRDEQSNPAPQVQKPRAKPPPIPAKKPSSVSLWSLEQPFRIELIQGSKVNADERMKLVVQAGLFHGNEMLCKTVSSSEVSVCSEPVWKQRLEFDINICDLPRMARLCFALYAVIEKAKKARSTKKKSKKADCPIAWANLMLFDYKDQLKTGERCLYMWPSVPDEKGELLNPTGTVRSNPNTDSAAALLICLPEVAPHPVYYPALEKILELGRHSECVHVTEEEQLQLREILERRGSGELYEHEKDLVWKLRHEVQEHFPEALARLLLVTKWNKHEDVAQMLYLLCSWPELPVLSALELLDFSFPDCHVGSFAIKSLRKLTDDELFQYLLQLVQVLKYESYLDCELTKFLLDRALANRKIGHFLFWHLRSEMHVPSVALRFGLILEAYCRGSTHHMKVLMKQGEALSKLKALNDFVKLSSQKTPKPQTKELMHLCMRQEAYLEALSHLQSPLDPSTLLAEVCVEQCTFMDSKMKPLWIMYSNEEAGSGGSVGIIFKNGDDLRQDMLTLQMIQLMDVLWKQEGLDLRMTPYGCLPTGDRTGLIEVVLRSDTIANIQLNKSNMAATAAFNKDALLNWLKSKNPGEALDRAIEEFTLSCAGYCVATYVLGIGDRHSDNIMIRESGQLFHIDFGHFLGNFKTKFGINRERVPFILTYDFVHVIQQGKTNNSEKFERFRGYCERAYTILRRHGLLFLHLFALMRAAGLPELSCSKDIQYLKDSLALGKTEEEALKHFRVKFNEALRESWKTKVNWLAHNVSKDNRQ

[14] = target: Phosphatidylinositol 4-phosphate 5-kinase type-1 gamma (Homo sapiens) (UniProt O60331); assay: Inhibition wild type human partial length PIP5K1C (M1 to T668 residues) expressed in mammalian expression system at 10 uM by Kinomescan method relative to control; details: dose 1.0 µM, in the assay text read “at 1 uM” for “at 10 uM”
Chain of Phosphatidylinositol 4-phosphate 5-kinase type-1 gamma (Homo sapiens) (O60331 whole entry, the tested form may be a part): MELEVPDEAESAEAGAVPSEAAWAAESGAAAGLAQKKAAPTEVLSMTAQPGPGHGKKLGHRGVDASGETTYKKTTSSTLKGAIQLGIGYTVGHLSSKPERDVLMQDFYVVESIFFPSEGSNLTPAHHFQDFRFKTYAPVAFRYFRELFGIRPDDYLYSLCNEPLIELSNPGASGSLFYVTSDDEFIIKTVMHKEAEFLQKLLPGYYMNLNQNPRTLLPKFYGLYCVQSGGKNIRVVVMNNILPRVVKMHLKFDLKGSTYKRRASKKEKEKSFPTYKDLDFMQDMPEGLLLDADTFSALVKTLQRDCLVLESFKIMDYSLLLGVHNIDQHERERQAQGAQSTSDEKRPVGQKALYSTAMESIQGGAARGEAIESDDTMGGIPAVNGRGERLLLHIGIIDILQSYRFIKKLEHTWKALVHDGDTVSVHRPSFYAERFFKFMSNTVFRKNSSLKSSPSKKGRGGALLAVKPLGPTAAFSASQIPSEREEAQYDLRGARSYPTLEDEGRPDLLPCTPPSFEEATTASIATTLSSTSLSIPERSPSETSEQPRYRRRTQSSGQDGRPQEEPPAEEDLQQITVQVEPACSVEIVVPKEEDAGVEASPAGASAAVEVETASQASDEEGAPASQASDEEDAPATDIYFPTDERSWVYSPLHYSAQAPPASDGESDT

Chain of TAK1/TAB1 (Q15750 whole entry, one chain of several, the tested form may be a part): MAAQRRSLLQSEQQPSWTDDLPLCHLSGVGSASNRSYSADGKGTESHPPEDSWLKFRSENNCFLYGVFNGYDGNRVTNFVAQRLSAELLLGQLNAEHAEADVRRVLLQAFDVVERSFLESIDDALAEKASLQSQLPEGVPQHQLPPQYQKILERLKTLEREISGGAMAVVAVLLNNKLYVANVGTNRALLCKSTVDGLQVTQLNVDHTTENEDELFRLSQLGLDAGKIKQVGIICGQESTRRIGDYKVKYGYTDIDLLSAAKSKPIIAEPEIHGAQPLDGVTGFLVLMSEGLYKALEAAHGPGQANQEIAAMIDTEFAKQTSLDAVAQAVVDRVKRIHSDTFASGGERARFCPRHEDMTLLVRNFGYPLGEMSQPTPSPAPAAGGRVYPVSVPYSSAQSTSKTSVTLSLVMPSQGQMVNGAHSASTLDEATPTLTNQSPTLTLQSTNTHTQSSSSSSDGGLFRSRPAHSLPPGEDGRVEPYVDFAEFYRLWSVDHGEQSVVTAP
Chain of Eukaryotic translation initiation factor 2-alpha kinase 1 (Homo sapiens) (Q9BQI3 whole entry, the tested form may be a part, canonical isoform): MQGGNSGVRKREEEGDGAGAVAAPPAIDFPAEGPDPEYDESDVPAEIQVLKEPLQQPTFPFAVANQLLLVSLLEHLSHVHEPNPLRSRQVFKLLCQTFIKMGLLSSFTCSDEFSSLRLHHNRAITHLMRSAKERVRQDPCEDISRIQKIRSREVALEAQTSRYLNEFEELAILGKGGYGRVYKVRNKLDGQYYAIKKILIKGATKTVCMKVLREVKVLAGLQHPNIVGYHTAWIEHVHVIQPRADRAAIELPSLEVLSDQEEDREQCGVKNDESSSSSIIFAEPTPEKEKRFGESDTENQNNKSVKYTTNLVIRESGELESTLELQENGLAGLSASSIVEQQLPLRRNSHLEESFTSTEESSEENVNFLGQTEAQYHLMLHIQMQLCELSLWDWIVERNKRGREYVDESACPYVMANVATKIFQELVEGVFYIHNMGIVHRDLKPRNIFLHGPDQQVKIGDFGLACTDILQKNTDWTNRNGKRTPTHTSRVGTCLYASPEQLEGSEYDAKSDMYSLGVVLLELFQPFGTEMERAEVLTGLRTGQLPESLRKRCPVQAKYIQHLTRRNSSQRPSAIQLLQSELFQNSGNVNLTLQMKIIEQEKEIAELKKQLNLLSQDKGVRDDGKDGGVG
Chain of Activated CDC42 kinase 1 (Homo sapiens) (Q07912 whole entry, looked up, the tested form may be a part): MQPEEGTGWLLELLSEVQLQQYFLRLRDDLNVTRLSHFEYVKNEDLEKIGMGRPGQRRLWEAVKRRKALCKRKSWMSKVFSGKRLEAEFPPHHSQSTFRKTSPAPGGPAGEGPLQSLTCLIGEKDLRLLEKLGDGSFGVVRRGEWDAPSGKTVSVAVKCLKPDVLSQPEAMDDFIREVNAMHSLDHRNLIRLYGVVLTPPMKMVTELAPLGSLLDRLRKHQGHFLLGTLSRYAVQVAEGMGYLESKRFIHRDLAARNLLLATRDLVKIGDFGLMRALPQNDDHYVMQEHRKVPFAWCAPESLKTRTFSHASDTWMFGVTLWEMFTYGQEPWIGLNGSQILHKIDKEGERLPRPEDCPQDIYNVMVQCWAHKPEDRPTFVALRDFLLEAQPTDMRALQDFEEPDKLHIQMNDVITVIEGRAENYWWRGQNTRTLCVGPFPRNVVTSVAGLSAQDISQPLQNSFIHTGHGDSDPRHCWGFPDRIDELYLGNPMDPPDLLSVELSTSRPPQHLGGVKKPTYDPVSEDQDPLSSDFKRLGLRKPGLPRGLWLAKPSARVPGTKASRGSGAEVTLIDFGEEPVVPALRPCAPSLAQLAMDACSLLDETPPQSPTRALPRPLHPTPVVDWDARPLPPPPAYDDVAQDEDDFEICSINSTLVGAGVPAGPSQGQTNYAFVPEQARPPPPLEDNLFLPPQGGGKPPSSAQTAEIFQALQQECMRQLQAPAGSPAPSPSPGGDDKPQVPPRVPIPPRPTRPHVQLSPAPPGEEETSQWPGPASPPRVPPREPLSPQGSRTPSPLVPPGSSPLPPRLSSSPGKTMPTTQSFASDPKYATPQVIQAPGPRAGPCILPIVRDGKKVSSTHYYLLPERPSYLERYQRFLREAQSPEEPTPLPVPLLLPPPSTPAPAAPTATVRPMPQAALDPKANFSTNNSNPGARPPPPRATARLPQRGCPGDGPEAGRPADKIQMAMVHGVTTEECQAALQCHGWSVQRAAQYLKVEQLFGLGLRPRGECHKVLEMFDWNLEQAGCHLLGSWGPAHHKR
Chain of Serine/threonine-protein kinase 32A (Homo sapiens) (Q8WU08 whole entry, the tested form may be a part): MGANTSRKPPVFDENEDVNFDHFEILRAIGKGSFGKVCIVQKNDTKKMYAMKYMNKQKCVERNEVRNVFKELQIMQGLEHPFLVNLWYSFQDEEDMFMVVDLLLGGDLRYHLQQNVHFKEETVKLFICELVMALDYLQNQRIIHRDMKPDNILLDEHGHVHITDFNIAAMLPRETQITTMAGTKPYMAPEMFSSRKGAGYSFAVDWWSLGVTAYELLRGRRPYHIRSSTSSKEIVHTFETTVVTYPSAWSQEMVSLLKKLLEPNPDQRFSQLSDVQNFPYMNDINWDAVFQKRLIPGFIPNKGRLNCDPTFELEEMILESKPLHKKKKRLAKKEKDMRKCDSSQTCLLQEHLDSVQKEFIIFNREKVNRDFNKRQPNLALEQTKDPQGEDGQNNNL

IC50 (TAK1/TAB1) | Structure (SMILES) | further results
> 10 µM | CNC(=O)CN(Cc1cccc(OC(F)F)c1)C(=O)c1c[nH]c(C(=O)N2CCCC2)n1 | –
2.3 µM | CNC(=O)CN(Cc1ccccc1OC(F)F)C(=O)c1c[nH]c(C(=O)N2CCC(c3ccccc3)C2)n1 (centres undefined) | –
– | CNC(=O)CN(Cc1ccccc1OC(F)F)C(=O)c1c[nH]c(C(=O)N2CCCC2)n1 | Kd [1]: 0.055 µM; half-life at 1 µM [2]: > 2 h; inhibition [3]: > 65%; efflux ratio at 2 h, 2 µM [4]: 20; Papp A→B at 2 h, 2 µM [5]: 1 ×10⁻⁶ cm/s; solubility at 24 h [6]: 30 µM (≈ 13.1 µg/mL); half-life at 1 µM [7]: > 2 h; inhibition [8]: > 65%; inhibition [9]: > 65%; Papp B→A at 2 h, 2 µM [10]: 20 ×10⁻⁶ cm/s; half-life at 1 µM [11]: > 2 h; inhibition [12]: > 65%
5.7 µM | CNC(=O)CN(Cc1ccccc1OC(F)F)C(=O)c1c[nH]c(C(=O)N2CCCC2C)n1 (centres undefined) | –
> 10 µM | CNC(=O)CN(C(=O)c1c[nH]c(C(=O)N2CCCC2)n1)C(C)c1ccccc1OC(F)F (centres undefined) | –
> 10 µM | CNC(=O)CN(Cc1ccccc1OC(F)F)C(=O)c1c[nH]c(C(=O)N2CCC(NC(C)=O)C2)n1 (centres undefined) | –
> 10 µM | CNC(=O)C(C(C)C)N(Cc1ccccc1OC(F)F)C(=O)c1c[nH]c(C(=O)N2CCCC2)n1 (centres undefined) | –
> 10 µM | CNC(=O)CN(Cc1cc(Cl)ccc1OC(F)F)C(=O)c1c[nH]c(C(=O)N2CCCC2)n1 | –
> 100 µM | CNC(=O)CN(Cc1ccccc1OC(F)F)C(=O)c1cc(C(=O)N2CCCC2)n(C)c1 | –
> 10 µM | CNC(=O)CN(Cc1c(Cl)cccc1OC(F)F)C(=O)c1c[nH]c(C(=O)N2CCCC2)n1 | –
0.9 µM | NC(=O)CN(Cc1ccccc1OC(F)F)C(=O)c1c[nH]c(C(=O)N2CCCC2)c1 | –
1.7 µM | CC(C)NC(=O)CN(Cc1ccccc1OC(F)F)C(=O)c1c[nH]c(C(=O)N2CCCC2)c1 | –
> 10 µM | CNC(=O)CN(Cc1ccccc1)C(=O)c1c[nH]c(C(=O)N2CCCC2)n1 | –
> 10 µM | CNC(=O)CN(Cc1cc(F)ccc1OC(F)F)C(=O)c1c[nH]c(C(=O)N2CCCC2)n1 | –
1.2 µM | CNC(=O)CN(Cc1ccccc1OC(F)F)C(=O)c1c[nH]c(C(=O)N2CCCCC2)n1 | –
4.5 µM | CNC(=O)[C@H](C)N(Cc1ccccc1OC(F)F)C(=O)c1c[nH]c(C(=O)N2CCCC2)n1 | –
0.005 µM | CNC(=O)CN(Cc1ccccc1OC(F)F)C(=O)c1c[nH]c(C(=O)N2Cc3ccc(C(N)=O)cc3C2)n1 | inhibition [13]: > 65%; inhibition [14]: > 65%
3.4 µM | CNC(=O)CN(Cc1cccc2c1OCCCO2)C(=O)c1c[nH]c(C(=O)N2CCCC2)c1 | –
3.2 µM | O=C(c1c[nH]c(C(=O)N2CCCC2)c1)N(Cc1ncco1)Cc1ccccc1OC(F)F | –
1.2 µM | CNC(=O)CN(Cc1ccccc1OC(F)F)C(=O)c1c[nH]c(C(=O)N2CCC(F)C2)n1 (centres undefined) | –
> 10 µM | CNC(=O)CN(Cc1ccccc1OC(F)F)C(=O)c1c[nH]c(C(=O)N2CCC(OC)C2)n1 (centres undefined) | –
